Active and inactive are the calls of the source. The calls are words filed in the database; no cut-off is given here.
Experiments:
[1] = system: MCF7; assay: Cytotoxicity against human MCF7 cells assessed as reduction in cell proliferation after 96 hrs by sulforhodamine B assay; type: functional, cell-based; conditions: MCF7, 96 h
[2] = system: HT-29; assay: Cytotoxicity against human HT-29 cells assessed as reduction in cell proliferation after 96 hrs by sulforhodamine B assay; type: functional, cell-based; conditions: HT-29, 96 h
[3] = system: SW-1736; assay: Cytotoxicity against human SW1736 cells assessed as reduction in cell proliferation after 96 hrs by sulforhodamine B assay; type: functional, cell-based; conditions: SW-1736, 96 h
[4] = system: A2780; assay: Cytotoxicity against human A2780 cells assessed as reduction in cell proliferation after 96 hrs by sulforhodamine B assay; type: functional, cell-based; conditions: A2780, 96 h
[5] = system: 518A2; assay: Cytotoxicity against human 518A2 cells assessed as reduction in cell proliferation after 96 hrs by sulforhodamine B assay; type: functional, cell-based; conditions: 518A2, 96 h
[6] = system: NIH3T3; assay: Cytotoxicity against mouse NIH/3T3 cells assessed as reduction in cell proliferation after 96 hrs by sulforhodamine B assay; type: ADME, cell-based; conditions: NIH3T3, 96 h
[7] = system: FaDu; assay: Cytotoxicity against human FADU cells assessed as reduction in cell proliferation after 96 hrs by sulforhodamine B assay; type: functional, cell-based
[8] = system: A549; assay: Cytotoxicity against human A549 cells assessed as reduction in cell proliferation after 96 hrs by sulforhodamine B assay; type: functional, cell-based; conditions: A549, 96 h
[9] = Selectivity index, ratio of EC50 for mouse NIH/3T3 cells to EC50 for human A2780 cells; conditions: NIH/3T3 cells versus A2780 cells
[10] = system: A2780; assay: Cell cycle arrest in human A2780 cells assessed as decrease in S phase at 10 uM after 48 hrs by FACS analysis; type: functional, cell-based
How it was run: (§1)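 Living A2780 cells treated with 10 µM test agent for 24 h and 48 h, then examined for cell-cycle distribution by FACS. Phase populations (Sub-G1, G1/G0, S, G2/M) were quantified by model fitting and expressed as arithmetic means of the population distribution (%).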

[11] = system: A2780; assay: Cell cycle arrest in human A2780 cells assessed as increase in subG1 phase at 10 uM after 48 hrs by FACS analysis; type: functional, cell-based; how it was run: as §1
[12] = system: A2780; assay: Cell cycle arrest in human A2780 cells assessed as decrease in G2/M phase at 10 uM after 24 hrs by FACS analysis; type: functional, cell-based; how it was run: as §1
[13] = system: A2780; assay: Induction of apoptosis in human A2780 cells assessed as secondary necrotic cells at 10 uM after 24 hrs by Annexin V/propidium iodide staining based flow cytometry relative to control; type: functional
How it was run: (§2)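 Annexin V/propidium iodide staining of A2780 cells exposed to 10 µM compound for 24 h and 48 h, read by flow cytometry. Viable, apoptotic, necrotic and secondary-necrotic fractions were reported as relative changes versus untreated control (%).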

[14] = system: A2780; assay: Cell cycle arrest in human A2780 cells assessed as decrease in G1/G0 phase at 10 uM after 48 hrs by FACS analysis; type: functional, cell-based; how it was run: as §1
[15] = system: A2780; assay: Induction of apoptosis in human A2780 cells assessed as necrotic cells at 10 uM after 24 hrs by Annexin V/propidium iodide staining based flow cytometry relative to control; type: functional; how it was run: as §2
[16] = system: A2780; assay: Cell cycle arrest in human A2780 cells assessed as increase in S phase at 10 uM after 24 hrs by FACS analysis; type: functional, cell-based; how it was run: as §1
[17] = system: A2780; assay: Induction of apoptosis in human A2780 cells assessed as viable cells at 10 uM after 24 hrs by Annexin V/propidium iodide staining based flow cytometry relative to control; type: functional; conditions: A2780, 24 h, read-out: Activity; how it was run: as §2
[18] = system: A2780; assay: Induction of apoptosis in human A2780 cells assessed as apoptotic cells at 10 uM after 24 hrs by Annexin V/propidium iodide staining based flow cytometry relative to control; type: functional; how it was run: as §2
[19] = system: A2780; assay: Cell cycle arrest in human A2780 cells assessed as decrease in G1/G0 phase at 10 uM after 24 hrs by FACS analysis; type: functional, cell-based; how it was run: as §1

| Compound | EC50 [1] | EC50 [2] | EC50 [3] | EC50 [4] | EC50 [5] | EC50 [6] | EC50 [7] | EC50 [8] | selectivity ratio [9] | Activity [10] | Activity [11] | Activity [12] | Activity [13] | Activity [14] | Activity [15] | Activity [16] | change in viable cells vs control (%) at 10 µM [17] | Activity [18] | Activity [19] |
| --- | --- | --- | --- | --- | --- | --- | --- | --- | --- | --- | --- | --- | --- | --- | --- | --- | --- | --- | --- |
| CC(=O)O[C@@H]1[C@H](OC(C)=O)C[C@]2(C)[C@H]3CC=C4[C@@H]5CC(C)(C)CC[C@]5(C(=O)O)CC[C@@]4(C)[C@]3(C)CC[C@H]2C1(C)C | 17.6 µM | 21.4 µM | 22 µM | 10.5 µM | 15.3 µM | 14.2 µM | 17.3 µM | 20.4 µM |  |  |  |  |  |  |  |  |  |  |  |
| CC(=O)O[C@H]1C[C@]2(C)[C@H]3CC=C4[C@@H]5CC(C)(C)CC[C@]5(C(=O)O)CC[C@@]4(C)[C@]3(C)CC[C@H]2C(C)(C)[C@@H]1OC(C)=O | 14.8 µM | 16.5 µM | 23.4 µM | 6.7 µM | 11.7 µM | 10 µM | 9.5 µM | 15.2 µM |  |  |  |  |  |  |  |  |  |  |  |
| CC(=O)O[C@@H]1C[C@]2(C)[C@H]3CC=C4[C@@H]5CC(C)(C)CC[C@]5(C(=O)NCc5ccccc5)CC[C@@]4(C)[C@]3(C)CC[C@H]2C(C)(C)[C@H]1OC(C)=O | 7.7 µM | 4.7 µM |  | 0.5 µM | 1.5 µM | 33.8 µM | 3.1 µM | 2.5 µM | 70 |  |  |  |  |  |  |  |  |  |  |
| COCO[C@@H]1C[C@]2(C)[C@H]3CC=C4[C@@H]5CC(C)(C)CC[C@]5(C(=O)NCc5ccccc5)CC[C@@]4(C)[C@]3(C)CC[C@H]2C(C)(C)[C@H]1OCOC | 15.2 µM | 15.9 µM | 18.2 µM |  | 22.1 µM | 15 µM | 17.9 µM | 17.3 µM |  |  |  |  |  |  |  |  |  |  |  |
| CC1(C)CC[C@]2(C(=O)NCc3ccccc3)CC[C@]3(C)C(=CC[C@@H]4[C@@]5(C)C[C@H]6OC(C)(C)O[C@@H]6C(C)(C)[C@@H]5CC[C@]43C)[C@@H]2C1 | 14.6 µM | 25.9 µM | > 30 µM | 12.9 µM | 29.8 µM | 21.6 µM | > 30 µM | 26.4 µM |  |  |  |  |  |  |  |  |  |  |  |
| CC1(C)CC[C@]2(C(=O)NCc3ccccc3)CC[C@]3(C)C(=CC[C@@H]4[C@@](C)(CC=O)[C@H](C(C)(C)C=O)CC[C@]43C)[C@@H]2C1 | 5.4 µM | 8.3 µM | 7.5 µM |  | 6 µM | 12.2 µM | 7 µM | 6.9 µM |  |  |  |  |  |  |  |  |  |  |  |
| CC(=O)O[C@@H]1C[C@]2(C)[C@H]3CC=C4[C@@H]5CC(C)(C)CC[C@]5(C(=O)Nc5ccccc5)CC[C@@]4(C)[C@]3(C)CC[C@H]2C(C)(C)[C@H]1OC(C)=O | 3.1 µM | 2.9 µM | 2.9 µM |  | 0.7 µM | 16 µM | 1.4 µM | 9.5 µM |  |  |  |  |  |  |  |  |  |  |  |
| CO[C@@H]1C[C@]2(C)[C@H]3CC=C4[C@@H]5CC(C)(C)CC[C@]5(C(=O)NCc5ccccc5)CC[C@@]4(C)[C@]3(C)CC[C@H]2C(C)(C)[C@H]1O | 11.7 µM | 10.6 µM | 18.1 µM |  | 12.6 µM | 11.9 µM | 11.4 µM | 21.5 µM |  |  |  |  |  |  |  |  |  |  |  |
| CO[C@@H]1C[C@]2(C)[C@H]3CC=C4[C@@H]5CC(C)(C)CC[C@]5(C(=O)NCc5ccccc5)CC[C@@]4(C)[C@]3(C)CC[C@H]2C(C)(C)[C@H]1OC | 14.6 µM | 14.3 µM | 20.5 µM |  | 18.1 µM | 14.7 µM | 17.2 µM | 15.3 µM |  |  |  |  |  |  |  |  |  |  |  |
| CC1(C)CC[C@]2(C(=O)NCc3ccccc3)CC[C@]3(C)C(=CC[C@@H]4[C@@]5(C)C[C@@H]6O[C@@H]6C(C)(C)[C@@H]5CC[C@]43C)[C@@H]2C1 | 8.6 µM | 26.6 µM | > 30 µM | 8.6 µM | 15.7 µM | 20.5 µM | > 30 µM | 25.8 µM |  |  |  |  |  |  |  |  |  |  |  |
| CC(=O)O[C@H]1C[C@]2(C)[C@H]3CC=C4[C@@H]5[C@@H](C)[C@H](C)CC[C@]5(NC(=O)c5ccccc5)CC[C@@]4(C)[C@]3(C)CC[C@H]2C(C)(C)[C@H]1OC(C)=O | > 30 µM | 11.7 µM | 14.9 µM | 6.7 µM | 7.9 µM | 14.1 µM |  | 16.4 µM |  |  |  |  |  |  |  |  |  |  |  |
| CC(=O)O[C@H]1C[C@]2(C)[C@H]3CC=C4[C@@H]5CC(C)(C)CC[C@]5(C(=O)Nc5ccccc5)CC[C@@]4(C)[C@]3(C)CC[C@H]2C(C)(C)[C@H]1OC(C)=O | 1.8 µM | 2.6 µM | 2.7 µM | 1.3 µM | 2 µM | > 60 µM |  | 4.9 µM |  |  |  |  |  |  |  |  |  |  |  |
| CC(=O)O[C@H]1C[C@]2(C)[C@H]3CC=C4[C@@H]5CC(C)(C)CC[C@]5(C(=O)O)CC[C@@]4(C)[C@]3(C)CC[C@H]2C(C)(C)[C@H]1OC(C)=O | 15.1 µM | 18.8 µM | > 30 µM | 7.2 µM |  | 8 µM | > 30 µM | 29.1 µM |  |  |  |  |  |  |  |  |  |  |  |
| CC(=O)O[C@H]1C[C@]2(C)[C@H]3CC=C4[C@@H]5[C@@H](C)[C@H](C)CC[C@]5(NC(=O)Nc5ccccc5)CC[C@@]4(C)[C@]3(C)CC[C@H]2C(C)(C)[C@H]1OC(C)=O | 19.6 µM | 16 µM | 6.8 µM | 1.5 µM | 2.5 µM | > 120 µM |  | 12.4 µM |  |  |  |  |  |  |  |  |  |  |  |
| CC1(C)CC[C@]2(C(=O)NCc3ccccc3)CC[C@]3(C)C(=CC[C@@H]4[C@@]5(C)C[C@H]6OCO[C@@H]6C(C)(C)[C@@H]5CC[C@]43C)[C@@H]2C1 | 16.7 µM | 20.8 µM | > 30 µM |  | > 30 µM | 13.9 µM | > 30 µM | > 30 µM |  |  |  |  |  |  |  |  |  |  |  |
| CC(=O)O[C@H]1C[C@]2(C)[C@H]3CC=C4[C@@H]5CC(C)(C)CC[C@]5(NC(=O)Oc5ccccc5)CC[C@@]4(C)[C@]3(C)CC[C@H]2C(C)(C)[C@H]1OC(C)=O | 5.8 µM | 8.5 µM | 7.3 µM | 2.4 µM | 4.4 µM | 15.4 µM |  | 8.5 µM |  | Active | Active | Active | 3% | Active | -1% | Active | -4% | 2% | Active |
| CC(=O)O[C@H]1C[C@]2(C)[C@H]3CC=C4[C@@H]5CC(C)(C)CC[C@]5(NC(=O)c5ccccc5)CC[C@@]4(C)[C@]3(C)CC[C@H]2C(C)(C)[C@H]1OC(C)=O | 16.8 µM | 6.8 µM | 6.8 µM | 3.1 µM | 3.5 µM | 12.2 µM |  | 11.1 µM |  |  |  |  |  |  |  |  |  |  |  |
| CC(=O)O[C@H]1C[C@]2(C)[C@H]3CC=C4[C@@H]5[C@@H](C)[C@H](C)CC[C@]5(C(=O)Nc5ccccc5)CC[C@@]4(C)[C@]3(C)CC[C@H]2C(C)(C)[C@H]1OC(C)=O | 16.4 µM | 7.3 µM | 4.4 µM | 3.3 µM | 3.4 µM | > 60 µM |  | 8.9 µM |  |  |  |  |  |  |  |  |  |  |  |
| CC(=O)O[C@H]1C[C@]2(C)[C@H]3CC=C4[C@@H]5[C@@H](C)[C@H](C)CC[C@]5(NC(=O)Oc5ccccc5)CC[C@@]4(C)[C@]3(C)CC[C@H]2C(C)(C)[C@H]1OC(C)=O | 23.3 µM | 7.6 µM | 5.5 µM | 1.6 µM | 3.1 µM | > 30 µM |  | 10.1 µM |  |  |  |  |  |  |  |  |  |  |  |
| CC(=O)O[C@@H]1C[C@]2(C)[C@H]3CC=C4[C@@H]5CC(C)(C)CC[C@]5(C(=O)O)CC[C@@]4(C)[C@]3(C)CC[C@H]2C(C)(C)[C@H]1OC(C)=O | 16.6 µM |  |  |  | 23.1 µM |  | 17.8 µM |  |  |  |  |  |  |  |  |  |  |  |  |
| CC(=O)O[C@@H]1C[C@]2(C)[C@H]3CC=C4[C@@H]5CC(C)(C)CC[C@]5(C(=O)NCCc5ccccc5)CC[C@@]4(C)[C@]3(C)CC[C@H]2C(C)(C)[C@H]1OC(C)=O | 5.8 µM | 6.1 µM | 5.2 µM |  | 1.2 µM | 9.5 µM | 2.8 µM | 9.2 µM |  |  |  |  |  |  |  |  |  |  |  |

Source: ChEMBL document CHEMBL4428035, “Urea derivates of ursolic, oleanolic and maslinic acid induce apoptosis and are selective cytotoxic for several human tumor cell lines” (Eur J Med Chem, 2016)
